This sample holds only a part of the variants without activity. Some results are limits rather than exact numbers.

To fix the notation:
B1: tRNA (parent)
chain: GUUCCGUUGGCGUAAUGGUAACGCGUCUCCCUCCUAAGGAGAAGACUGCGGGUUCGAGUCCCGUACGGAACG

The variants in the series derive from B1. Kind of series: yeast fitness relative to wild type (ratio to wild type); higher = fitter; tRNA-Arg(CCU), competitive growth, 37 C, YPD. The procedure, abridged: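 Variants of the tRNA-Arg(CCU) gene, chemically synthesised with a 3% per-site mutation rate at 69 sites, were placed at the native genomic locus in Saccharomyces cerevisiae. The pooled strains were competed in YPD at 37°C for 24 hours in six parallel replicates. Gene amplicons from the start population and from each end population were read by 100-nucleotide paired-end sequencing. Darwinian fitness relative to wild type came from changes in genotype frequencies; genotypes needed ≥ 100 starting reads, and estimates < 0.5 were set to 0.5.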
Turning to GUUCCGUUGGCGUAACGAUAACGCGUCUCCCUCGUAAGAAGAAGACUGCGGGUUCGAGUCCAGUACGGAACG [U16C G18A C34G G39A C62A], the yeast fitness was at most 0.5.

For the variant GUUCCGUUGGCGUAAGGGUAACGCGUCUCCCUCCUGAGGAGAAGGCUGCGGGUUCGAGUCCCGUACGGAACG [U16G A36G A45G], the yeast fitness is 0.745.

Turning to GUUCCGUUGGCGUAACGGUAACGCGACUCCCUCCUAAGGAGAAGAUUGCGGGUUCAAGUCGCGUACAGAACG [U16C U26A C46U G56A C61G G67A], the yeast fitness was at most 0.5.

On to GUUCCGUUGGCGUAACGGUAACGCGUCUCCCUCCUAAGGAGAAGACCGCGUGUUCGAGUCCCGUACGGAACG [U16C U47C G51U], for which the yeast fitness is at most 0.5.

Turning to GUUCCGUUGGCGUAAGGGUAACGCGUCUCCCUCCUAAGGAGGAGACUGCGGGUUCGAGUCCCGUACGGCGCG [U16G A42G A69C A70G], the yeast fitness is at most 0.5.

Consider GUUCCGUUGGCGUAACGUUAACGUGUCUCCCUCCUAAGGAGAAGCGUGCGGGUUCGAGUCCCGUACGGAACG [U16C G18U C24U A45C C46G], for which the yeast fitness is at most 0.5.

Regarding GUUCCGUUGGCGUAACGGUAACGCGUCUCCCUCCUAAGGAGAAGACUGCGAGUUCGAGUCCCGUACGGAGCG [U16C G51A A70G], the yeast fitness came out at 0.578.

On to GUUCCGUUGGCGUAACGGUAACGCGUCUCCCUCCUAACGAGAAGACUGCGGGUUCGAGUCCCGUUUGGAACG [U16C G38C A65U C66U], for which the yeast fitness was determined as 0.569.

Consider GUUCCGUUGGCGUAACGGUAACGCGUCUCCCCCCUAAGGACAAGACUGCAGGUUCGAGUCGCGUACGGAACG [U16C U32C G41C G50A C61G], for which the yeast fitness is 0.567.

As for GUUCCGUUGGCGUAACCGUAACGCGUCUCCUUCCUAUGGAGAAGACUGCGGGUUCGAGUCCCGUACGGAACG [U16C G17C C31U A37U], the yeast fitness is at most 0.5.

As for GUUCCGUUGGCGUAAGGGUAACGCGUCUCCCUCCUAAGGAGACGACUGCGGGUUCGAGUCCCGUACGGAACG [U16G A43C], the yeast fitness came to 0.919.

With GUUCCGUUGGCGUAACGGUAACGCGUCUCCCUCCUAAGGACAAGAAUGCGGGUUCGAGUCCCGUACGGAACG [U16C G41C C46A], the yeast fitness is 0.721.

On to GUUCCGUUGGCGUAACGGUAACGCGUCUCCCUCCUAAGGAGAAGACUGCGGGUCCGAGUCCCGUACGGAACG [U16C U54C], for which the yeast fitness stood at 0.723.

Turning to GUUCCGUUGGCGUAAGGGUAACGCGUCUCCCUCCUAAGGAGCAGACCGCGGGUUCGAGUCCCGUACGGAACG [U16G A42C U47C], the yeast fitness came out at 0.676.

Take GUUCCGUUGGCGUAAGGGUAACGCGUCUCCCUCCUAGGGAGAAGCCUGCGGGUUCGAGUCGCGUACGGCACG [U16G A37G A45C C61G A69C]: the yeast fitness was at most 0.5.

For GUUCCGUUGGCGUAACGGUAACGCGCCUCCCUCCUCAGGAGAAGACUGCGGGUUCGAGUCCCGAACGGACCG [U16C U26C A36C U64A A70C], the yeast fitness was at most 0.5.

Take GUUCCGUUGGCGUAAGGGUAACGCGUCUCCCUCCUAAGGAGAAGACUGCGGGUUCGAGUCCCGUACGGAACG [U16G]: the yeast fitness came out at 1.

Regarding GUUCCGUUGGCGUAAGGGUAACGCGUCUCCCUCCUAAGGAGAAGGCUGCGGGUUCGAGUCCCGUACCGAACG [U16G A45G G67C], the yeast fitness amounted to 0.63.

For the variant GUUCCGUUGGCGUAACGGUAACGCGUCUCCCUCCAAAGGAGAAGACUGCGGGUUCGAGUCCCGUACGGAACG [U16C U35A], the yeast fitness came out at 0.74.

GUUCCGUUGGCGUAACGGUAACGCGUCUCCCUCCUAAGAAGAAGACUGCGGGUUCGAGUCGGGUACGGAACG [U16C G39A C61G C62G]: the yeast fitness was at most 0.5.

In the case of GUUCCGUUGGCGUAAGGGUAUCGCGUCUCCCUCCUAAGGAGAAGAGUGCGGGUUCGAGUCCCGUACGGAACG [U16G A21U C46G], the yeast fitness is at most 0.5.

On to GUUCCGUUGGCGUAAGGGUCGCGCGUCUCUCUCCUAAGGAGAAGACUGCGGGUUCGAGUCCCGUACGGAACG [U16G A20C A21G C30U], for which the yeast fitness is 0.579.

Take GUUCCGUUGGCGUAAGGGUCACGCAUCUCCCUCCUAAGGAGAUGACUGCAGGUUUGAGUCCCGUACGGAACG [U16G A20C G25A A43U G50A C55U]: the yeast fitness was at most 0.5.

In the case of GUUCCGUUGGCGUAAGGGUAACGCGUCUCCCUCCUAAGGAGAAGACUGCGGGUUCGGGUCCGGUACGGAACG [U16G A57G C62G], the yeast fitness was at most 0.5.

Take GUUCCGUUGGCGUAAGGGUAACGCGUCUCCCUCCUAAGGAGAAGUCUGCAGGUUCGAGUCCCGUAUGGAACG [U16G A45U G50A C66U]: the yeast fitness was at most 0.5.

In the case of GUUCCGUUGGCGUAACGGCACCCCGUCUCCCUCCUAAGGAGAAGACUGGGGAUUCGAGUCCCGUACGGAACG [U16C U19C A21C G23C C49G G52A], the yeast fitness was at most 0.5.

As for GUUCCGUUGGCGUAACGGUAACGCGUCUCCCUCCUAAGGAGAAGACUGCGGGUUCGAGACCCGUACCGAACG [U16C U59A G67C], the yeast fitness was 0.675.

In the case of GUUCCGUUGGCGUAACGGUAACGCCUCUCCCUCCUAAGGAGAAGACAGCGGGUUCGAGUCCCGUGCGGAACG [U16C G25C U47A A65G], the yeast fitness was at most 0.5.

On to GUUCCGUUGGCGUAAGGGUAACGCGUCUCCCUCCUAAGGAGUAGACUGCGGGUUCGAGUCCAGUACGGACCG [U16G A42U C62A A70C], for which the yeast fitness is at most 0.5.

On to GUUCCGUUGGCGUAACGGUAACGCGUCGCGCUCCUAAGGCGUAGACUGCGGGUUCGAGUCCCGUACGGAACG [U16C U28G C30G A40C A42U], for which the yeast fitness was at most 0.5.

GUUCCGUUGGCGUAAGGGUAACGCGUCUCCCUCCUACGGAGAAGACUGCGGGUUCGAGUCCCGUAAGGAACG [U16G A37C C66A]: the yeast fitness was at most 0.5.

In the case of GUUCCGUUGGCGUAACGGUAACGCGUCUCCCUCCUAAGGAGAAGACUGCGGAUUCGAGUCCCGUACGGAACG [U16C G52A], the yeast fitness stood at 0.713.

Consider GUUCCGUUGGCGUAACGGUAACGCGUCUCCCUCCUAAGGAGAAGACUGCGGGUUCGAGUCCCGUACAGAACG [U16C G67A], for which the yeast fitness is 0.891.

As for GUUCCGUUGGCGUAACGGUAACGCGCCUCCCUUCUAAGGAGAAGACUGCGGGUUCGAGUCCCCUACGGAACG [U16C U26C C33U G63C], the yeast fitness was at most 0.5.

Take GUUCCGUUGGCGUAAGGGUAACGCGUCUCCCUCCUAAGGAGAAGACUGCGGGUUCGAGUCCCGUACGGCACG [U16G A69C]: the yeast fitness was found to be 1.04.

For the variant GUUCCGUUGGCGUAACGGUAACGCGUCUCCCUCCUAAGGAGAAGACUGCGCGUUGGAGUCCAGUACGGAACG [U16C G51C C55G C62A], the yeast fitness was at most 0.5.

In the case of GUUCCGUUGGCGUAACGGUAACGCGGCUCCCUCCUAAGGAGAAGACUGCGGGUUCGAGUCUCGUACGGAACG [U16C U26G C61U], the yeast fitness was at most 0.5.

(Values after the RNAGym collection of RNA variant scans (doi:10.1126/science.aae0568).)
